Assay outcomes as filed in PubChem BioAssay.
The list is not random: actives were taken first. Their share in the collection is about 5.4%.
Mdm2 MdmX PPI: inhibitors of human Mdm2-MdmX association, primary screen, cell-based, luminescence, split luciferase, SaOS-2, uHTS; SaOS-2 split-luciferase Mdm2/MdmX complementation; inhibition, % at 8 µM; hit rate 3% among 330,000;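 active = inhibition of at least 50% at 8 µM in the primary screen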
Target sequence (O15151 whole entry, looked up): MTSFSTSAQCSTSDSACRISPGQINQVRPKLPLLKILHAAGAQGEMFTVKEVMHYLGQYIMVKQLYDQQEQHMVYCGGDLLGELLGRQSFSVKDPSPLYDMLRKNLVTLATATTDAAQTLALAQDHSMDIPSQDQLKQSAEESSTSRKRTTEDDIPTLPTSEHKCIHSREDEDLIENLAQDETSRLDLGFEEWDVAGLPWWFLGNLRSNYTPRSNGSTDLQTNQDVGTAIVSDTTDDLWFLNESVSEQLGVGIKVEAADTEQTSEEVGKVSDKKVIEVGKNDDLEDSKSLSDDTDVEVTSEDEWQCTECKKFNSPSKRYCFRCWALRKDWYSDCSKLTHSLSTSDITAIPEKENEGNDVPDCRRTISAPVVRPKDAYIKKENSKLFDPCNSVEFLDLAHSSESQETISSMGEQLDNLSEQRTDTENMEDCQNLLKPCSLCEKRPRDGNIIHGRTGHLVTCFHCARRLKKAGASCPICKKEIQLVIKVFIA
Target sequence (Q00987 whole entry, looked up): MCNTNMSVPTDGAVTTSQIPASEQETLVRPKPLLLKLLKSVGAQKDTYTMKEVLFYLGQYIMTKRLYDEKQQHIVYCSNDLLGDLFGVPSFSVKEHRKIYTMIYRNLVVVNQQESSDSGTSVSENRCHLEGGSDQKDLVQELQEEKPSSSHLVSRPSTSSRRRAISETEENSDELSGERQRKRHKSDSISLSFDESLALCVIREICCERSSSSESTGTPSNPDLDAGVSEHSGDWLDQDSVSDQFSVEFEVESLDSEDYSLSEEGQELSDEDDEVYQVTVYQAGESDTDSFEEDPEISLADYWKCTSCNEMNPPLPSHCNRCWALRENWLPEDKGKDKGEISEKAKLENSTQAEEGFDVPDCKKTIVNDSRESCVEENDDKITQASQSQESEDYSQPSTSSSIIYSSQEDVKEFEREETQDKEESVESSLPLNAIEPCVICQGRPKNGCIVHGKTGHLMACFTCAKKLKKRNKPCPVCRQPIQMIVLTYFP
aSyn UTR inh: MLPCN primary screen, SNCA 5' untranslated region; alpha-synuclein 5'UTR reporter, inhibitor activity; inhibition, % (tested at 7.5 µM); hit rate 0.82% among 300,000; AID 1813, 2009; in the data active = inhibition above about 60%;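 note: H4 neuroglioblastoma cells stably carrying SNCA 5'UTR luciferase fusion; 0% = DMSO wells and 100% = positive control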
T cruzi inh: inhibitors of intracellular T. cruzi growth, primary screen, luminescence, NIH3T3 host cells | T. cruzi beta-gal in NIH3T3, 90 h | inhibition, % (concentration not given with the values) | hit rate 1.4% among 300,000;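 active = mean inhibition across valid replicates above about 55%, limit read from the data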;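 note: signal also drops with host cell toxicity which is not excluded here; 0% = plate median of DMSO wells and 100% = zero luminescence signal; higher percent means less beta-gal luminescence so fewer parasites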
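System: Mouse NIH/3T3 fibroblasts infected with β-gal-expressing T. cruzi Tulahuen C4 | Quantity: NIH/3T3 cells, 5,000 per well | Reagent: 5000 reporter trypomastigotes per well | Dosing: Compound pinned at 50 nL/well, DMSO | Schedule: 3 h host attachment, then at least 90 h co-culture | Detection: GalScreen luminescence, 60 min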
CSC inhib: cancer stem cell viability inhibitors, primary screen, luminescence. inhibition, % at 7.5 µM. cancer stem cell-like cells viability. hit rate 1.1% among 300,000; in the data active = inhibition above about 75%; tested in HMLE shEcad cells
SKKanGAS inh: S. pyogenes SKKanGAS growth inhibitors in kanamycin, primary screen, streptokinase expression inhibitor project, SKKanGAS strain, BacTiter-Glo luminescence; hit rate 1.3% among 300,000; AID 1662, 2009; inhibition, % at 7.5 µM; 6 h;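 active = mean replicate score, as percent of positive control median, at least 50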;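 note: strain carries kanamycin resistance gene driven by streptokinase promoter and grows in 40 µg/ml kanamycin; loss of luminescence reflects streptokinase promoter inhibition or plain growth inhibition; 0% = median of DMSO wells and 100% = positive control at its reference dose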
Mdm2 MdmX conf: Mdm2-MdmX complex disruptors, retested hits, confirmation, luminescence, single concentration. hit rate 55% among 10,000. shares compounds with Mdm2 MdmX PPI. AID 489028, 2010. inhibition, % at 8 µM. Mdm2-MdmX binding, luminescent assay; in the data active = inhibition above about 40%
FLuc counter: full-length luciferase signal inhibition, confirmation, counter-screen for Mdm2/MdmX interaction inhibitor project, cell-based, single concentration, SaOS-2. shares compounds with Mdm2 MdmX PPI. SaOS-2 full-length luciferase counterscreen, luminescence. hit rate 77% among 6,200. inhibition, % at 8 µM. AID 504607, 2011;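 active = mean inhibition at 8 µM reaching about 37%, which flags the compound as non-specific, limit read from the data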;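 note: p53-null SaOS-2 cells with luciferase driven by a doxycycline-inducible promoter; compound on cells about two nights before reading with doxycycline added after day one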
Numbers without * were called inactive.

For CC(C(=O)c1ccc(-c2ccccc2)cc1)[n+]1ccccc1 (stereo not given) the results were Mdm2 MdmX PPI 6.4, aSyn UTR inh 12.5, T cruzi inh -1.4, CSC inhib 14.8 and SKKanGAS inh 0.9.
Cc1cccc(CS(=O)(=O)c2nnc([C@H](Cc3ccccc3)NC(=O)OC(C)(C)C)o2)c1 was read as Mdm2 MdmX PPI 97.3*, aSyn UTR inh -12.1, T cruzi inh 42.6, CSC inhib 94.8*, SKKanGAS inh 78.8*, Mdm2 MdmX conf 56.3* and FLuc counter 53.7*.
O=C(Nc1nc(-c2ccccn2)cs1)c1ccc(Cl)s1 was read as Mdm2 MdmX PPI 69.7*, aSyn UTR inh 67.7*, T cruzi inh 58.2*, CSC inhib 80.0*, SKKanGAS inh 101.8*, Mdm2 MdmX conf 79.5* and FLuc counter 24.4.
For Cc1ccc(CNC(=O)C2CCCN(c3cnccn3)C2)cc1 (stereo not given) the results were Mdm2 MdmX PPI 19.3, aSyn UTR inh -13.8, T cruzi inh 6.2, CSC inhib 6.8 and SKKanGAS inh -1.5.
`COc1ccccc1N1CCN(C(=O)C2c3ccccc3Oc3ccccc32)CC1` gave Mdm2 MdmX PPI 64.3*, aSyn UTR inh 80.9*, T cruzi inh 4.4, CSC inhib 51.7, SKKanGAS inh -0.2, Mdm2 MdmX conf 56.0* and FLuc counter 88.8*.
Screening O=S(=O)(/C=C/c1ccccc1)N1CCN(Cc2ccc3c(c2)OCO3)CC1 returned Mdm2 MdmX PPI -16.0, aSyn UTR inh 7.8, T cruzi inh 3.0, CSC inhib 5.5 and SKKanGAS inh -15.8.
For COc1cccc(/C=C/C(=O)c2ccc(NS(=O)(=O)c3ccc(C)cc3)cc2)c1 the results were Mdm2 MdmX PPI 71.3*, aSyn UTR inh -30.8, T cruzi inh 10.1, CSC inhib 81.4*, SKKanGAS inh 16.1 and Mdm2 MdmX conf 14.9.
Screening COc1ccc(N2CCN(C(=O)COc3ccc4c(C)c(C)c(=O)oc4c3C)CC2)cc1 returned Mdm2 MdmX PPI 53.3*, aSyn UTR inh 10.8, T cruzi inh -10.7, CSC inhib -2.7, SKKanGAS inh 6.5 and Mdm2 MdmX conf 20.0.
For CC(C)(C)c1ccc(CCC2OCC(C[N+]3(C)CCOCC3)O2)cc1 (stereo not given) the results were Mdm2 MdmX PPI 13.7, aSyn UTR inh -7.3, T cruzi inh 16.3, CSC inhib 38.4 and SKKanGAS inh 9.2.
COCc1ccc(C(=O)N2CCCC(Nc3ccc(C(C)C)cc3)C2)o1 (stereo not given) was read as Mdm2 MdmX PPI 16.2, aSyn UTR inh -2.6, T cruzi inh -1.8, CSC inhib 0.0 and SKKanGAS inh -5.4.
Screening C#CCOCCOCCOCCNc1nc(N2CCN(C(=O)CCCCCCCCCCNC(=O)[C@H](CCCCN)n3cc(C)nn3)CC2)nc(N2CCN(C(=O)CCCCCCCCCCNC(=O)[C@@H]([C@H](C)CC)n3cc(CCCCCN)nn3)CC2)n1 returned Mdm2 MdmX PPI 100.3*, CSC inhib 168.3*, Mdm2 MdmX conf 99.6* and FLuc counter 21.1.
For COc1ccc2c(c1)c1ncn(CCN3CCCC3)c(=O)c1n2C the results were Mdm2 MdmX PPI 12.6, aSyn UTR inh 7.5, T cruzi inh 22.6, CSC inhib -7.9 and SKKanGAS inh 2.9.
N#Cc1ccc(CN2CCN(C(=O)c3ccccc3)CC2)c(Cl)c1 was read as Mdm2 MdmX PPI 9.2, aSyn UTR inh 17.0, T cruzi inh -7.1, CSC inhib -9.6 and SKKanGAS inh -7.0.
COc1ccc(-c2cc(C)no2)cc1S(=O)(=O)N1CCN(c2cccc(C)c2)C(C)C1 (stereo not given) was read as Mdm2 MdmX PPI 52.9*, aSyn UTR inh 14.2, T cruzi inh 12.9, CSC inhib -1.2, SKKanGAS inh 12.9, Mdm2 MdmX conf 45.0* and FLuc counter 61.4*.
Screening COCCNC(=S)N1CCN(Cc2ccc3c(c2)OCO3)CC1 returned Mdm2 MdmX PPI -6.0, aSyn UTR inh 8.3, T cruzi inh -4.8, CSC inhib -11.5 and SKKanGAS inh -5.6.
Screening c1cncc(Nc2c3ccccc3nc3ccccc23)c1 returned Mdm2 MdmX PPI -12.3, aSyn UTR inh -10.1, T cruzi inh 34.6, CSC inhib 21.1 and SKKanGAS inh -3.0.
O=C(CC1C(=O)NCCN1C(=O)Nc1ccccc1)Nc1cc(Cl)cc(Cl)c1 (stereo not given) was read as Mdm2 MdmX PPI 7.6, aSyn UTR inh -14.9, T cruzi inh 8.8, CSC inhib 17.0 and SKKanGAS inh 0.5.
`OC(COc1cccc2ccccc12)CN1CCN(c2ccccc2)CC1` (stereo not given) gave Mdm2 MdmX PPI 4.8, aSyn UTR inh 3.6, T cruzi inh -11.5, CSC inhib 8.2 and SKKanGAS inh 4.0.
`OCC[C@H]1C[C@H](O)[C@@H](O)[C@@]2(OCCCc3ccccc32)O1` gave Mdm2 MdmX PPI 4.1 and CSC inhib 12.6.
Screening CCOCCN1CCN(C(=O)CN2CCCC2=O)CC1 returned Mdm2 MdmX PPI -5.4, aSyn UTR inh 29.7, T cruzi inh -21.5, CSC inhib 1.8 and SKKanGAS inh -5.2.
`Cc1ccc(Cl)cc1N1CCN(Cc2nc3c(c(=O)[nH]c(=O)n3C)n2Cc2ccccc2F)CC1` gave Mdm2 MdmX PPI 51.1*, aSyn UTR inh -7.2, T cruzi inh 37.8, CSC inhib 117.8*, SKKanGAS inh 79.3*, Mdm2 MdmX conf 35.2 and FLuc counter 77.2*.
CC1CCCCC1N(C)C1CCN(C(=O)CNC(=O)/C=C/c2cccc(Cl)c2)CC1 (stereo not given) was read as Mdm2 MdmX PPI 53.4*, aSyn UTR inh 40.9, T cruzi inh 37.9, CSC inhib 30.7, SKKanGAS inh -8.3, Mdm2 MdmX conf 51.8* and FLuc counter 91.7*.
COc1ccc(C=C2C=C(C(C)(C)C)C(=O)C(C(C)(C)C)=C2)cc1OC was read as Mdm2 MdmX PPI 100.3*, aSyn UTR inh -0.4, T cruzi inh 75.4*, CSC inhib inconclusive, SKKanGAS inh -19.1 and Mdm2 MdmX conf 17.6.
`COc1ccc([C@@]2(C(C)C)ON(c3ccccc3C(F)(F)F)C2=O)cc1` gave Mdm2 MdmX PPI 79.8*, CSC inhib 60.1, Mdm2 MdmX conf 56.2* and FLuc counter 44.8*.
`Cc1ccc(NC(=S)N(CCN(C)C)Cc2cc3cc(C)cc(C)c3[nH]c2=O)cc1` gave Mdm2 MdmX PPI -54.5, aSyn UTR inh -8.0, T cruzi inh -14.4, CSC inhib -13.2 and SKKanGAS inh -5.5.
Screening CCCC(=O)Nc1nc2ccc(NC(=O)c3ccccc3F)cc2s1 returned Mdm2 MdmX PPI 54.9*, aSyn UTR inh 37.4, T cruzi inh 0.4, CSC inhib 39.1, SKKanGAS inh 5.5, Mdm2 MdmX conf 55.5* and FLuc counter 73.7*.
